Assay results as given in ChEMBL document CHEMBL1121422, “2,4-Diamino-5-benzylpyrimidines and analogues as antibacterial agents. 3. C-Benzylation of aminopyridines with phenolic Mannich bases. Synthesis of 1- and 3-deaza analogues of trimethoprim” (J Med Chem, 1980).

Assays:
[1] = Dissociation constant (pKa); assay type: physicochemical; conditions: read-out: Dissociation constant
[2] = molecular target: T1, Dihydrofolate reductase (Rattus norvegicus) (UniProt Q920D2); assay: Tested for inhibition of dihydrofolate reductase enzyme purified from rat liver at a concentration of 1x 10 e6 M
T1 sequence (whole entry): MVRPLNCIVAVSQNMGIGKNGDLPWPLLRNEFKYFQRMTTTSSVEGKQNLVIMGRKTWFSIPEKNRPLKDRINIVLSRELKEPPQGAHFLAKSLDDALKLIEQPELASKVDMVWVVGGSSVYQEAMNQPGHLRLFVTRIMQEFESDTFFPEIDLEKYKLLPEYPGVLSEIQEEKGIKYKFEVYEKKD
In short: (§1)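 Enzyme partially purified from rat liver, assayed in phosphate buffer by the Baccanari method. Compound held 5 min with enzyme and buffer at 37 °C before NADPH, then FH2, started the reaction. Percent inhibition of reaction rate recorded at the highest concentration tested.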

[3] = molecular target: T2, Dihydrofolate reductase (Escherichia coli) (UniProt P0ABQ4); assay: (§2) Tested for inhibition of dihydrofolate reductase enzyme purified from Escherichia coli at a concentration of 1x 10 e6M
T2 sequence (whole entry): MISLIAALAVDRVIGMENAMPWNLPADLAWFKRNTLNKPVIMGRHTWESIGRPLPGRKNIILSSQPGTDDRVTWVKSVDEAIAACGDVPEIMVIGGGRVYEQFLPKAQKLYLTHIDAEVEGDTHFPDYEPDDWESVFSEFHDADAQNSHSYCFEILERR
In short: (§3)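 Affinity-column-purified E. coli enzyme in phosphate buffer (Baccanari method). Compound preincubated 5 min with enzyme and buffer at 37 °C. NADPH added, then FH2 to start the reaction. Value is percent inhibition of reaction rate at the highest concentration tested.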

[4] = molecular target: T2, Dihydrofolate reductase (Escherichia coli); assay: as §2; in short: as §3; remark: listed apart in the source
Dihydrofolate reductase = molecular target: T3, Dihydrofolate reductase (Rattus norvegicus, UniProt Q920D2); assay: Inhibition of dihydrofolate reductase from rat liver […]; conditions: read-out: I50; in short: as §1
T3 sequence (Q920D2 whole entry): T1 sequence (whole entry)

[5] = molecular target: T1, Dihydrofolate reductase (Rattus norvegicus); assay: Tested for inhibition of dihydrofolate reductase enzyme purified from rat liver at the highest concentration tested; in short: as §1
[6] = molecular target: T2, Dihydrofolate reductase (Escherichia coli); assay: Tested for inhibition of dihydrofolate reductase enzyme purified from Escherichia coli […]; in short: as §3

| Compound | pKa [1] | IC50 (Dihydrofolate reductase) | inhibition [5] | also measured |
| --- | --- | --- | --- | --- |
| Nc1ccncc1 [DALFAMPRIDINE] | 9.25 |  |  |  |
| COc1cc(CNc2ccnc(N)c2F)cc(OC)c1O | 7.26 |  |  |  |
| COc1cc(Cc2cnc(N)cc2N)cc(OC)c1OC | 9.03 |  |  | inhibition [2]: 7% |
| Nc1cccc(N)n1 | 6.73 |  |  |  |
| Nc1ncc(Br)c(N)c1Br | 5.5 |  |  |  |
| COc1cc(Cc2cc(Cc3cc(OC)c(O)c(OC)c3)c(N)nc2N)cc(OC)c1O | 6.69 | 24 mM |  | inhibition [6]: 29% |
| CCOC(=O)Nc1ccnc(NC(=O)OCC)c1 | 5.04 |  |  |  |
| COc1cc(CC2C=CC(N)=NC2=O)cc(OC)c1O (centres undefined) | 1.31 | ~1 mM | 2.4% | inhibition [6]: 0% |
| COc1cc(CNc2ccnc(N)c2Br)cc(OC)c1O | 7.33 |  |  |  |
| Nc1ccnc(N)c1 | 9.25 |  |  |  |
| COc1cc(CC2=CC(Cc3cc(OC)c(O)c(OC)c3)C(=O)N=C2N)cc(OC)c1O (centres undefined) | 1.51 | 14 mM |  |  |
| Nc1ccnc(N)c1Br | 7.44 |  |  |  |
| CCOC(=O)Nc1ccnc(C(N)=O)c1 | 3.32 |  |  |  |

More lines, main results first:

| pKa [1] | IC50 (Dihydrofolate reductase) | inhibition [5] | Compound | also measured |
| --- | --- | --- | --- | --- |
| 6.51 |  |  | COc1cc(CNc2cccc(N)n2)cc(OC)c1O | inhibition [2]: 0%; inhibition [3]: 29%; inhibition [4]: 25% |
| 6.59 | ~40 mM | 26% | CCc1cc(Cc2ccc(N)nc2N)cc(CC)c1O |  |
|  | ~10 mM | 37% | COc1cc(Cc2cnc(N)cc2N)cc(OC)c1O |  |
| 7.2 | ~42 mM | 21% | COc1cc(Cc2cnc(N)c(Br)c2N)cc(OC)c1O | inhibition [6]: 11% |
| 7.15 | ~35 mM | 32% | COc1cc(Cc2cnc(N)c(F)c2N)cc(OC)c1O |  |
|  | 41 mM |  | COc1cc(Cc2c(N)ccnc2N)cc(OC)c1O | inhibition [6]: 26% |
|  | ~23.7 mM | 0% | CC(C)c1cc(Cc2cnc(N)c(Br)c2N)cc(C(C)C)c1O |  |
| 6.63 | ~1 mM | 19% | CCc1cc(Cc2cc(Cc3cc(CC)c(O)c(CC)c3)c(N)nc2N)cc(CC)c1O |  |
| 6.6 | ~10 mM | 34% | COc1cc(Cc2ccc(N)nc2N)cc(OC)c1O | inhibition [6]: 0% |
|  | ~27 mM | 36% | CC(C)c1cc(Cc2cnc(N)cc2N)cc(C(C)C)c1O |  |
